Activity calls are given as the source filed them. The calls are words filed in the database; no cut-off is given here.
Columns and labels:
[1] = test system: HT-22; assay: Neuroprotective activity against iodoacetic acid-induced cell death in mouse HT22 cells assessed as survival at 10 uM treated 2 hrs after iodoacetic acid challenge measured after 20 hrs by MTT colorimetric assay; assay type: functional; conditions: read-out: Survival
Procedure, shortened: (§1)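 HT22 cells in DMEM/10% FBS, 5 × 10^3 cells/well, held 24 h at 37 °C under 5% CO2. Switched to DMEM/7.5% FBS with 20 µM iodoacetic acid for 2 h. Medium then replaced with fresh DMEM/10% FBS and compound added in EtOH. After a further 20 h, viability was read by MTT. Mean ± SEM, n = 3.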

[2] = test system: HT-22; assay: Neuroprotective activity against iodoacetic acid-induced cell death in mouse HT22 cells assessed as survival treated 2 hrs after iodoacetic acid challenge measured after 20 hrs by MTT colorimetric assay; assay type: functional, cell-based; procedure, shortened: as §1
[3] = test system: N2a; assay: Induction of neurite out growth in mouse Neuro2a cells assessed as increase in percent of cells with outgrowth at 10 uM after 48 hrs by phase contrast microscopy; assay type: functional
Procedure, shortened: (§2)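 Neuro 2A cells in DMEM/10% FBS, seeded at 1 × 10^4 cells per well and grown 24 h. Medium renewed, then compound added in EtOH and cells held 48 h. Scored by phase contrast microscopy: neurite-bearing means processes longer than the cell body diameter. Percent of neurite-bearing cells counted from at least 300 cells in photomicrographs of representative-density areas.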

[4] = test system: HT-22; assay: Neuroprotective activity in mouse HT22 cells assessed as inhibition of iodoacetic acid-induced intracellular ROS production at 10 uM treated 2 hrs after iodoacetic acid challenge; assay type: functional, cell-based
Procedure, shortened: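 HT22 cells at 5 × 10^4 cells/well were cultured 24 h, then given 20 µM iodoacetic acid in DMEM/7.5% FBS for 2 h. Cells went to normal growth medium with compound (10 µM) in EtOH. At the indicated times they were washed and loaded with 10 µM DCFH-DA in serum-free medium for 20 min in the dark. After a second wash, fluorescence was read at ex 485/em 530 nm.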

[5] = test system: HT-22; assay: Neuroprotective activity against iodoacetic acid-induced intracellular ATP depletion in mouse HT22 cells assessed as recovery of ATP treated 2 hrs after iodoacetic acid challenge after 4 to 8 hrs; assay type: functional, cell-based
Procedure, shortened: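 HT22 cells at 5 × 10^3 cells/well were exposed to […] for 2 h in DMEM/7.5% FBS. They were then moved to normal growth medium, with or without compound, for the indicated times. Intracellular ATP was read by CellTiter-Glo luminescence. Mean ± SEM, n = 3.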

[6] = test system: N2a; assay: Induction of neuronal differentiation in mouse Neuro2a cells assessed as increase in acetylcholinesterase activity at 3 uM after 48 hrs by colorimetrically; assay type: functional, cell-based
Procedure, shortened: (§3)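 After 48 h treatment of Neuro 2A cells, AChE production was measured per 5 × 10^4 cells. Read-out was the colorimetric rate of acetylthiocholine hydrolysis.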

[7] = Cytotoxicity against mouse Neuro2a cells at 10 uM; assay type: cell-based; conditions: n2a
[8] = test system: N2a; assay: Induction of neurite out growth in mouse Neuro2a cells assessed as increase in percent of cells with outgrowth at 3 uM after 48 hrs by phase contrast microscopy; assay type: functional; procedure, shortened: as §2
[9] = test system: N2a; assay: Induction of neuronal differentiation in mouse Neuro2a cells assessed as increase in acetylcholinesterase activity at 10 uM after 48 hrs by colorimetrically; assay type: functional, cell-based; procedure, shortened: as §3

Structure (SMILES) | viability at 10 µM [1] [%] | Activity [2] | Activity [3] [%] | Activity [4] | Activity [5] | Activity [6] | Activity [7] | Activity [8] [%] | Activity [9]
COC1=CC(=O)C(O)=C(C[C@@]2(C)CC[C@]3(C)C(C)=CCC[C@H]3[C@H]2C)C1=O [BOLINAQUINONE] | 57 | – | – | – | – | – | – | – | –
CC1=CCC[C@H]2[C@@H](C)[C@@](C)(CC3=C(O)C(=O)C=C(N)C3=O)CC[C@]12C [DYSIDEAMINE] | 43 | Dose-dependent effect | 25 | Active | Active | Active | Non-toxic | 40 | Active

— ChEMBL document CHEMBL1151917, “Dysideamine, a new sesquiterpene aminoquinone, protects hippocampal neuronal cells against iodoacetic acid-induced cell death” (Bioorg Med Chem, 2009)
